Experimental data: ChEMBL document CHEMBL1154236, “Monoterpenes from Paeonia albiflora and their inhibitory activity on nitric oxide production by lipopolysaccharide-activated microglia” (J Nat Prod, 2009)
pIC50: −log10 of the molar value.

Tests used:
N9 [1] = assay: Cytotoxicity against LPS-stimulated mouse N9 cells at 1 to 30 uM after 48 hrs by MTT assay; assay type: cell-based; details: n9, 48 h
Outline: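 N9 microglia seeded at 5 × 10^4 cells/well and exposed to compounds with LPS (1 µg/mL) for 48 h. MTT 0.25 mg/mL then added for 3 h at 37 °C. Formazan dissolved in DMSO and absorbance read at 490 nm.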

N9 [2] = assay: Antiinflammatory activity against mouse N9 cells assessed as LPS-induced nitric oxide production at 10 uM after 48 hrs by Griess reaction relative to control; details: N9, 48 h
N9 [3] = assay: Antiinflammatory activity against mouse N9 cells assessed as LPS-induced nitric oxide production at 30 uM after 48 hrs by Griess reaction relative to control; details: N9, 48 h
N9 [4] = assay: Antiinflammatory activity against mouse N9 cells assessed as LPS-induced nitric oxide production at 3 uM after 48 hrs by Griess reaction relative to control; details: N9, 48 h
N9 [5] = assay: Antiinflammatory activity against mouse N9 cells assessed as LPS-induced nitric oxide production at 1 uM after 48 hrs by Griess reaction relative to control; details: N9, 48 h
N9 [6] = assay: Antiinflammatory activity against mouse N9 cells assessed as inhibition of LPS-induced nitric oxide production after 48 hrs by Griess reaction relative to control; details: N9, 48 h
N9 [7] = assay: Antiinflammatory activity against mouse N9 cells assessed as inhibition of LPS-induced nitric oxide production after 48 hrs by Griess reaction relative to control; assay type: functional, cell-based; details: Homo sapiens, N9, 48 h
Outline: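 Murine N9 microglia (IMDM, 5% heat-inactivated FBS, 2 mM L-glutamine, 5 × 10^-5 M 2-mercaptoethanol), 1 × 10^5 cells/well, precultured 24 h at 37 °C, 5% CO2. Then LPS 1 µg/mL plus compound (DMSO stock diluted in PBS pH 7.4, DMSO ≤0.1%) for 48 h. Supernatant nitrite read by Griess reagent, 15 min room temperature, A540. Expressed as % of LPS-only response. IC50 from linear/nonlinear regression, n = 3. Curcumin positive control.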

SMILES | Activity (N9 [1]) | NO production (% of LPS control) at 10 µM (N9 [2]) [%] | NO production (% of LPS control) at 30 µM (N9 [3]) [%] | NO production (% of LPS control) at 3 µM (N9 [4]) [%] | NO production (% of LPS control) at 1 µM (N9 [5]) [%] | pIC50 (N9 [6]) | pIC50 (N9 [7])
C[C@@]12CC(=O)[C@H]3C[C@]1(O)O[C@H](O2)[C@@H]3COC(=O)c1ccccc1 [PAEONIFLORIGENONE] | Toxic | 24.5 | 26.7 | 71.9 | 92.6 | – | –
CO[C@H]1O[C@@]2(C)CC(=O)[C@H]3C[C@]2(O[C@@H]2O[C@H](CO[C@H]4O[C@@]5(C)CC(=O)[C@H]6C[C@]5(O[C@@H]5O[C@H](CO)[C@@H](O)[C@H](O)[C@H]5O)[C@]46COC(=O)c4ccccc4)[C@@H](O)[C@H](O)[C@H]2O)[C@]13COC(=O)c1ccccc1 [PAEONIDANIN D] | Toxic | 83.5 | 77.1 | 96.6 | 112 | – | –
C[C@@]12C[C@@]3(O)O[C@@H](O1)[C@]1(COC(=O)c4ccccc4)[C@@H]3C[C@]12O[C@@H]1O[C@H](COC(=O)c2cc(O)c(O)c(O)c2)[C@@H](O)[C@H](O)[C@H]1O [GALLOYLPAEONIFLORIN] | Toxic | 62.1 | 69.5 | 84.4 | 82.1 | – | –
C[C@@]12C[C@@]3(O)O[C@@H](O1)[C@]1(COC(=O)c4ccccc4)[C@@H]3C[C@]12O[C@@H]1O[C@H](COC(=O)c2ccccc2)[C@@H](O)[C@H](O)[C@H]1O [BENZOYLPAEONIFLORIN] | Toxic | 79.5 | 68.6 | 81.4 | 86.3 | – | –
C[C@]12CC(=O)[C@H]3C[C@]1(O[C@@H]1O[C@H](CO)[C@@H](O)[C@H](O)[C@H]1O)[C@]3(COC(=O)c1ccccc1)[C@@H](OC[C@H]1O[C@@H](O[C@@]34C[C@H]5[C@@]3(COC(=O)c3ccccc3)[C@H]3O[C@]5(O)C[C@]4(C)O3)[C@H](O)[C@@H](O)[C@@H]1O)O2 [PAEONIDANIN E] | – | 88.8 | 69.2 | 102 | 102 | 4.19 | –
C[C@@]12C[C@@]3(O)O[C@@H](O1)[C@]1(COC(=O)c4ccccc4)[C@@H]3C[C@]12O[C@@H]1O[C@H](CO[C@H]2O[C@H](CO)[C@@H](O)[C@H](O)[C@H]2O)[C@@H](O)[C@H](O)[C@H]1O | – | 85.1 | 70.5 | 91.5 | 90.1 | < 4.00 | –
C[C@@]12C[C@@]3(O)O[C@@H](O1)[C@]1(COC(=O)c4ccc(O)cc4)[C@@H]3C[C@]12O[C@@H]1O[C@H](CO)[C@@H](O)[C@H](O)[C@H]1O [OXYPAEONIFLORIN] | – | 76.6 | 76.6 | 83 | 71.7 | < 4.00 | –
CO[C@]12C[C@]3(C)O[C@H](O1)[C@]1(COC(=O)c4ccccc4)[C@@H]2C[C@]13O[C@@H]1O[C@H](COC(=O)c2ccccc2)[C@@H](O)[C@H](O)[C@H]1O | – | 70.4 | 34.9 | 95.5 | 91.9 | 4.65 | –
CO[C@H]1O[C@@]2(C)CC(=O)[C@H]3C[C@]2(O[C@@H]2O[C@H](COC(=O)c4cc(O)c(O)c(O)c4)[C@@H](O)[C@H](O)[C@H]2O)[C@]13COC(=O)c1ccccc1 [PAEONIDANIN B] | – | 52.2 | 43.5 | 64.1 | 63 | 4.86 | –
COC1O[C@@]2(C)CC(=O)[C@@H]3C[C@]2(O[C@@H]2O[C@H](CO)[C@@H](O)[C@H](O)[C@H]2O)[C@@]13COC(=O)c1ccccc1 (stereo partly specified) | – | – | – | – | – | – | < 4.00
C[C@@H]1CC(=O)[C@H]2C[C@]1(O)[C@]2(C)COC(=O)c1cc(O)c(O)c(O)c1 [PAEONIFLORONE] | – | 67.5 | 64.1 | 83.8 | 91.3 | 4.21 | –
C[C@]12C[C@@H](O)[C@H]3C[C@]1(O[C@@H]1O[C@H](COC(=O)c4ccccc4)[C@@H](O)[C@H](O)[C@H]1O)[C@]3(COC(=O)c1ccccc1)C(=O)O2 [PAEONIVAYIN] | – | 82 | 82.6 | 88.3 | 86.7 | < 4.00 | –
CO[C@]12C[C@]3(C)O[C@H](O1)[C@]1(COC(=O)c4ccccc4)[C@@H]2C[C@]13O[C@@H]1O[C@H](COC(=O)c2cc(O)c(O)c(O)c2)[C@@H](O)[C@H](O)[C@H]1O | – | 108 | 102 | 113 | 80.8 | < 4.00 | –
C[C@@]12C[C@@]3(O)O[C@@H](O1)[C@]1(COC(=O)c4ccc(O)cc4)[C@@H]3C[C@]12O[C@@H]1O[C@H](COC(=O)c2ccccc2)[C@@H](O)[C@H](O)[C@H]1O [MUDANPIOSIDE C] | – | 57.5 | 38.5 | 66.7 | 71.8 | 4.89 | –
